Measured values gathered from unrelated publications.
Protocols differ between the studies behind these lines.

Cc1cccc2[nH]cc(CNCC3(N4CCCC4)COC3)c12 — viability (GBM6; cell growth or viability; 30 µM, 48 h): 77.5%
N.N.[Cl][Pt][Cl] — EC50 (SK-MEL-28; cell growth or viability, resazurin; dark): 3.38 µM
Cc1cccc2c(CNCC3(N4CCCC4)COC3)c[nH]c12 — viability (T98G; cell growth or viability; 30 µM, 48 h): 34.1%
COc1nc2ccc(Br)cc2cc1[C@@H](c1ccccc1)[C@@](O)(CCN(C)C)c1cccc2ccccc12 — MIC (Mycolicibacterium phlei; microbial growth): 0.05 µg/mL
O=C(NC1CCC(CN2CCC(c3c[nH]c4ccccc34)CC2)CC1)c1[nH]c(=O)[nH]c(=O)c1F (centres unmarked) — IC50 (HEK293; cell growth or viability): > 10 µM
CO[C@H]1/C=C/O[C@@]2(C)Oc3c(C)c(O)c4c(O)c(c(/C=N/N5CCN(C)CC5)c(O)c4c3C2=O)NC(=O)/C(C)=C\C=C\[C@H](C)[C@H](O)[C@@H](C)[C@@H](O)[C@@H](C)[C@H](OC(C)=O)[C@@H]1C — MIC (Mycolicibacterium phlei; microbial growth): 0.03 µg/mL
CNCCCN(C)C(=O)Oc1c(Br)c(C)nc(C)c1-c1ccc(Oc2ccc(OC(F)(F)F)cc2)cc1 — IC50 (HEK293; cell growth or viability): > 10 µM
CO[C@H]1/C=C/O[C@@]2(C)Oc3c(C)c(O)c4c(O)c(c(/C=N/N5CCN(C)CC5)c(O)c4c3C2=O)NC(=O)/C(C)=C\C=C\[C@H](C)[C@H](O)[C@@H](C)[C@@H](O)[C@@H](C)[C@H](OC(C)=O)[C@@H]1C — MIC (Mycobacterium avium; microbial growth; 6 days): < 0.78 µM
O=c1c2ccccc2[se]n1-c1ccccc1 — inhibition (HEK293; cell growth or viability, MTT; 250 µM, 72 h): 64%
CO[C@H]1/C=C/O[C@@]2(C)Oc3c(C)c(O)c4c(O)c(c(/C=N/N5CCN(C)CC5)c(O)c4c3C2=O)NC(=O)/C(C)=C\C=C\[C@H](C)[C@H](O)[C@@H](C)[C@@H](O)[C@@H](C)[C@H](OC(C)=O)[C@@H]1C — MIC (Mycobacterium avium; microbial growth; ATCC25291): 3.1 µg/mL
COc1ccc(OC)c(C=CC(=O)NC2CCC(CN3CCC(c4c[nH]c5ccccc45)CC3)CC2)c1 (centres unmarked) — IC50 (HEK293; cell growth or viability): > 10 µM
COC(=O)C1=C(C)NC(C)=C(C(=O)OCCN(C)Cc2ccccc2)C1c1cccc([N+](=O)[O-])c1 (centres unmarked) — IC50 (Vesicular stomatitis virus; viral entry, inhibitor; Vero C1008; pseudovirus): 25 to 70 µM
O=C(NC1CCC(CN2CCC(c3c[nH]c4ccccc34)CC2)CC1)c1cn(Cc2ccccc2)c2ccccc12 (centres unmarked) — IC50 (HEK293; cell growth or viability): > 10 µM
C#C[C@]1(O)CC[C@H]2[C@@H]3CCc4cc(O)ccc4[C@H]3CC[C@@]21C — IC50 (Vesicular stomatitis virus; viral entry, inhibitor; Vero C1008; pseudovirus): 25 to 70 µM
